The source of these data is ChEMBL document CHEMBL1129560, “Nucleoside conjugates. 15. Synthesis and biological activity of anti-HIV nucleoside conjugates of ether and thioether phospholipids” (J Med Chem, 1996).

The subject of series [1] is CCRF-CEM. Kind of series: Effective concentration against HIV-1-infected CEM cells in mice administered intraperitoneally. The format is functional, cell-based. The note with it: Homo sapiens, in the assay text read “in vitro” for “in mice administered intraperitoneally”. A digest of the protocol:
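Conjugates were given as micellar suspensions made by sonication, in HIV-1-infected CEM cells. EC50 is the concentration protecting infected cells by 50%. IC50 is the concentration reducing viable cell number by 50%.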

Series [2] in a line: Time taken to decrease plasma concentration to half of its initial concentration after intraperitoneal administration. Particulars: ip. Type of series: ADME, organism-based. A digest of the protocol: (§1)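 Female NIH-Swiss mice (25–30 g) received one dose of micellar conjugate ip at 394 mg/kg (equivalent to 100 mg/kg parent nucleoside), or the parent at 100 mg/kg ip. An iv arm gave 205 mg/kg conjugate or 50 mg/kg parent. Three mice were taken per time point up to 24 h. Serum nucleoside was measured by HPLC-UV at 260 nm. Analysis was noncompartmental, with t1/2 = 0.693/λz.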

The subject of series [3] is CCRF-CEM. Description: Ability to reduce viable cell number on HIV-1-infected CEM cells in vitro. The note with it: Homo sapiens.
A short description of series [4]: Pharmacokinetic parameter AUC in mice following a single dose intraperitoneal administration of the compound. Particulars: mouse, in vivo, ip.
A short description of series [5]: Time taken to decrease plasma concentration to half of its initial concentration after iv administration. The format is ADME, organism-based.
A short description of series [6]: Time taken to decrease plasma concentration to half of its initial concentration after ip administration. The format is ADME, organism-based. A digest of the protocol: as §1

The structures appear in SMILES notation.

By EC50 is commonly meant the concentration giving half of the maximal effect. The term half-life denotes the time in which the quantity being followed falls by half. Low readings indicate rapid decline, high ones slow decline. By IC50 is commonly meant the midpoint of a concentration-inhibition curve. In general, AUC refers to concentration integrated over time. A lower AUC goes with less exposure. As to `CCCCCCCCCCCCCCCCCCSCC(COP(=O)([O-])OP(=O)([O-])OC[C@H]1O[C@@H](n2cc(C)c(=O)[nH]c2=O)C[C@@H]1N=[N+]=[N-])OC(=O)CCCCCCCCCCCCCCC.[Na+].[Na+]` (some centres not stated), the EC50 in the series on CCRF-CEM [1] was below 0.58 µM. This molecule also had a half-life in series [2] of 5.69 h. In the series on CCRF-CEM [3], this molecule came in with an IC50 of 120 µM. This molecule had an AUC in series [4] of 25800 ng·h/mL.

Turning to `CCCCCCCCCCCCCCCCCCSCC(COP(=O)(O)OP(=O)(O)OC[C@@H]1CC[C@H](n2ccc(N)nc2=O)O1)OC(=O)CCCCCCCCCCCCCCC` (some centres not stated), the EC50 with CCRF-CEM [1] amounted to 130 µM. This molecule also registered an IC50 in the series on CCRF-CEM [3] of 2800 µM.

Molecule `CCCCCCCCCCCCCCCCCCSCC(COP(=O)([O-])OP(=O)([O-])OC[C@H]1O[C@@H](n2ccc(=O)[nH]c2=O)C[C@@H]1N=[N+]=[N-])OC(=O)CCCCCCCCCCCCCCC.[Na+].[Na+]` (some centres not stated) showed a half-life in series [5] of 6.5 h. The EC50 in the series on CCRF-CEM [1] stood at 17 µM. This molecule had an IC50 in the series on CCRF-CEM [3] of 380 µM.

Molecule `CCCCCCCCCCCCCCCC(=O)OC(COCCCCCCCCCCCCCC)COP(=O)(O)OP(=O)(O)OC[C@H]1O[C@@H](n2cc(C)c(=O)[nH]c2=O)C[C@@H]1N=[N+]=[N-]` (some centres not stated) came in with an EC50 in the series on CCRF-CEM [1] of 57 µM. The molecule also gave an IC50 in the series with CCRF-CEM [3] of 14000 µM.

The molecule `[N-]=[N+]=N[C@H]1C[C@H](n2ccc(=O)[nH]c2=O)O[C@@H]1CO` [NAVURIDINE] had a half-life in series [5] of 0.89 h. The same molecule registered an AUC in series [4] of 42300 ng·h/mL.

Turning to `Cc1cn([C@H]2C[C@H](N=[N+]=[N-])[C@@H](CO)O2)c(=O)[nH]c1=O` [ZIDOVUDINE], the half-life in series [6] was 0.28 h. In the series on CCRF-CEM [1], this molecule showed an EC50 of 0.186 µM. For the same molecule, in the series on CCRF-CEM [3], the IC50 was 191 µM. The AUC in series [4] is 175000 ng·h/mL.
